ChEMBL document CHEMBL5038583, “Highly Potent and Selective Butyrylcholinesterase Inhibitors for Cognitive Improvement and Neuroprotection” (J Med Chem, 2021)
Activity calls are given as the source filed them. No cut-off for these calls is given here.

Columns and labels:
SH-SY5Y [1] = assay: Neuroprotective activity against glutamate-induced cytotoxicity in human SH-SY5Y cells at 10 uM pretreated for 2 hrs followed by glutamate stimulation and measured after 24 hrs by MTT assay; assay type: functional, cell-based; details: time 26.0 hrs
Summary of the method: (§1)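 SH-SY5Y cells seeded at 5000 per well and grown 24 h. Pretreated 2 h with compound (2.5 or 10 μM, diluted in DMEM from 10⁻¹ M DMSO stock), then H₂O₂ 200 μM, glutamate 20 mM or aggregated Aβ1-42 15 μM for 24 h. MTT added for 4 h, formazan dissolved in DMSO, absorbance read at 492 nm. Viability relative to untreated control; mean ± SEM, n = 3.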

[2] = Hepatotoxicity in ICR mouse assessed as change in aspartate aminotransferase activity at 1 g/kg, ig administered daily for 14 days measured upto 36 hrs post-administration; assay type: toxicity; details: in vivo, po, 1000 mg/kg, 336 h, time 14 day
Summary of the method: (§2)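 Heparinized serum from ICR mice taken at 8, 22 and 36 h after oral compound or saline control; AST and ALT activities measured.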

SH-SY5Y [3] = assay: Neuroprotective activity against H2O2-induced cytotoxicity in human SH-SY5Y cells pretreated for 2 hrs followed by H2O2 stimulation and measured after 24 hrs by MTT assay; assay type: functional, cell-based; details: dose 2.5-10 µM, time 26.0 hrs; summary of the method: as §1
Cholinesterase [4] = target: Cholinesterase (Equus caballus, UniProt P81908); assay: Inhibition of equine serum BChE using butyrylthiocholine iodide as substrate preincubated for 5 mins followed by substrate addition and measured after 2 mins by DTNB-reagent based Ellman's method
Cholinesterase [5] = target: Cholinesterase (Homo sapiens, UniProt P06276); assay: Inhibition of human serum BChE using butyrylthiocholine iodide as substrate preincubated for 20 mins followed by substrate addition and measured after 2 mins by DTNB-reagent based Ellman's method
Summary of the method: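 hBChE at 0.015 units/mL with DTNB in phosphate buffer pH 8.0, preincubated 20 min at room temperature with at least six concentrations (10⁻⁴−10⁻⁹). Butyrylthiocholine iodide (0.075 M solution) added; A412 read after 2 min at 25 °C. IC50 from % activity vs log concentration; triplicates in at least three runs.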

SH-SY5Y [6] = assay: Cytotoxicity against human SH-SY5Y cells assessed as survival rate at 100 uM incubated for 24 hrs by MTT assay; assay type: functional
Summary of the method: (§3)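 Cells seeded at 1 × 10⁴/well in DMEM with 10% FBS and left overnight, then given compound (DMSO stock diluted in DMEM) for 24 h at 37 °C. MTT added for 4 h, formazan dissolved in DMSO, absorbance read at 492 nm. Viability taken as OD treated/OD DMEM × 100%; IC50 from three independent experiments, mean SD.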

PC-12 [7] = assay: Cytotoxicity against rat PC-12 cells assessed as survival rate at 10 uM incubated for 24 hrs by MTT assay; assay type: functional; summary of the method: as §3
BV-2 [8] = assay: Cytotoxicity against mouse BV-2 cells assessed as survival rate at 100 uM incubated for 24 hrs by MTT assay; assay type: functional; summary of the method: as §3
HepG2 [9] = assay: Cytotoxicity against human HepG2 cells assessed as survival rate at 100 uM incubated for 24 hrs by MTT assay; assay type: functional; summary of the method: as §3
L02 = assay: Cytotoxicity against human L02 cells assessed as survival rate at 100 uM incubated for 24 hrs by MTT assay; assay type: functional; summary of the method: as §3
[10] = Acute toxicity in ICR mouse assessed as animal death at […]; details: in vivo, po, 1000 mg/kg, 336 h
[11] = Acute toxicity in ICR mouse assessed as abnormal behaviour at 1 g/kg, ig administered […]; details: in vivo, po, 1000 mg/kg
Summary of the method: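 Single dose of 1 g/kg given intragastrically on day 1 to overnight-fasted mice (15−18 g), suspended in 5% DMSO, 40% PEG 400, 55% saline. Male and female groups (n = 9), with vehicle controls. Death, daily behaviour and body mass followed over the next 2 weeks.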

[12] = Hepatotoxicity in ICR mouse assessed as change in alanine aminotransferase activity at 1 g/kg, ig administered daily for 14 days measured upto 36 hrs post-administration; assay type: toxicity; details: in vivo, po, 1000 mg/kg, 336 h, time 14 day; summary of the method: as §2
[13] = Hepatotoxicity in ICR mouse assessed as morphological changes in liver at 1 g/kg, ig administered daily for 14 days analysed after 22 hrs post-administration by hematoxylin and eosin staining based analysis; assay type: toxicity, tissue-based; details: in vivo, po, 1000 mg/kg, 336 h, time 14 day
Summary of the method: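 Liver from male mice taken 22 h after compound or vehicle; hematoxylin−eosin staining, viewed at ×100.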

[14] = Effective permeability of the compound in pH 7.4 PBS/EtOH (70:30) at 100 ug/ml incubated for 18 hrs by PAMPA-BBB assay; assay type: ADME; details: dose 100 µg/ml, read-out: Peff
Summary of the method: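 PAMPA-BBB with porcine brain lipid in dodecane (20 mg/mL) on PVDF filter. Donor holds compound at 100 μg/mL final (from 5 mg/mL DMSO stock) in PBS pH 7.4/EtOH 70:30; acceptor holds the same buffer. Incubated 18 h at 25 °C; donor and acceptor concentrations by UV at five wavelengths. Four wells, at least three runs, nine permeability standards; mean ± SD.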

SH-SY5Y [15] = assay: Neuroprotective activity against amyloid beta (1 to 42)-induced cytotoxicity in human SH-SY5Y cells at 2.5 uM pretreated for 2 hrs followed by amyloid beta (1 to 42) stimulation and measured after 24 hrs by MTT assay; assay type: functional, cell-based; details: time 26.0 hrs; summary of the method: as §1
SH-SY5Y [16] = assay: Neuroprotective activity against amyloid beta (1 to 42)-induced cytotoxicity in human SH-SY5Y cells at 10 uM pretreated for 2 hrs followed by amyloid beta (1 to 42) stimulation and measured after 24 hrs by MTT assay; assay type: functional, cell-based; details: time 26.0 hrs; summary of the method: as §1
BV-2 [17] = assay: Anti-inflammatory activity against mouse BV-2 cells assessed as blocked of LPS-induced increased ROS production by measuring green fluorescence preincubated for 1 hr by DCFH-DA staining based fluorescence microscopy; assay type: functional, cell-based
Summary of the method: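 BV2 cells seeded at 1 × 10⁴ per well and grown 24 h at 37 °C. Compounds at various concentrations for 1 h, then LPS 2.5 μg/mL for 24 h. Washed in PBS, loaded with DCFH-DA 5 μM (final) for 30 min, washed three times. Intracellular ROS taken as green fluorescence intensity by inverted fluorescence microscopy, exposure fixed at 10.2 ms.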

Mus musculus [18] = assay: Antialzheimer activity in ICR mouse assessed as reduction in scopolamine-induced cognitive impairment at 30 mg/kg, ig administered for 10 consecutive days by Morris water maze test; assay type: functional, organism-based; details: time 10.0 day
Summary of the method: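 Male ICR mice (8−10 weeks, 18−20 g), n = 8 per group. Compound at 15 or 30 mg/kg intragastric in DMSO/saline (10:90), given 30 min before scopolamine 3 mg/kg i.p., for 10 consecutive days; tacrine 15 mg/kg as reference. Morris water maze: 5 days of training, probe trial on day 6 with platform removed. Escape latency and trajectory recorded; mean ± SD.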

Mus musculus [19] = assay: Anti-alzheimer activity in amyloid beta(1 to 42)-induced ICR mouse model of cognitive impairment assessed as reduction in escape latency time at 15 mg/kg, ig administered at days 2 to 14 by Morris water maze test; assay type: functional
Summary of the method: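 Mouse model by icv oligomerized Aβ1-42 (10 μg/mouse, aggregated 24 h at 37 °C in saline) on day 1; 15 mg/kg ig on days 2−14, n = 8. Morris water maze training on days 9−13, probe trial day 14, escape latency and track recorded. Mean SD.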

Mus musculus [20] = assay: Anti-alzheimer activity in amyloid beta(1 to 42)-induced ICR mouse model of cognitive impairment assessed as simplification of trajectories at 15 mg/kg, ig administered at days 2 to 14 by Morris water maze test; assay type: functional, organism-based
Summary of the method: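 ICR mice, n = 8 per group. Aggregated Aβ1-42 (5 mM DMSO stock incubated 24 h at 37 °C in saline at 2 mg/mL) given 10 μg per mouse icv on day 1; saline icv for sham. Compound 15 mg/kg intragastric on days 2−14; donepezil reference. Morris water maze training days 9−13, probe trial day 14; tracks recorded; mean ± SD.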

Mus musculus [21] = assay: Anti-alzheimer activity in amyloid beta(1 to 42)-induced ICR mouse model of cognitive impairment assessed as enhanced alternation performance by measuring total number of arm entries at 15 mg/kg, ig administered at days 2 to 14 and measured on day 15 by Y-maze test; assay type: functional
Summary of the method: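 Oligomerized Aβ1-42 (10 μg per mouse, icv) given on day 1; saline icv for sham. Dosing 15 mg/kg ig on days 2−14 (donepezil as positive control), n = 8. Spontaneous alternation read on day 15 in a three-arm grey PVC Y maze, arms at 120°. Mean SD.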

[22] = Toxicity in ICR mouse assessed as increase in body weight administered for 14 days and measured daily; details: in vivo, 15 mg/kg, 336 h
[23] = Metabolic stability in human liver microsomes assessed as half life at 1 uM measured upto 45 mins in presence of NADPH by LC/MS/MS analysis; assay type: ADME, Microsome
Summary of the method: (§4)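 Human liver microsomes 0.5 mg/mL, compound 1 μM final, NADPH 2 mM, at 37 °C. Reactions stopped at 0, 5, 15, 30 and 45 min with acetonitrile containing imipramine internal standard. LC/MS/MS quantitation relative to 0 min; initial rates used for t1/2 and intrinsic clearance; ketanserin as assay control. Mean of two independent experiments.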

[24] = Metabolic stability in human liver microsomes assessed as intrinsic clearance at 1 uM measured upto 45 mins in presence of NADPH by LC/MS/MS analysis; assay type: ADME, Microsome; details: read-out: CLH; summary of the method: as §4
SH-SY5Y [25] = assay: Cytotoxicity against human SH-SY5Y cells assessed as reduction in cell viability incubated for 24 hrs by MTT assay; assay type: functional, cell-based; summary of the method: as §3
PC-12 [26] = assay: Cytotoxicity against rat PC-12 cells assessed as reduction in cell viability incubated for 24 hrs by MTT assay; assay type: functional, cell-based; details: PC-12, 24 h; summary of the method: as §3
HepG2 [27] = assay: Cytotoxicity against human HepG2 cells assessed as reduction in cell viability incubated for 24 hrs by MTT assay; assay type: functional, cell-based; details: HepG2, 24 h; summary of the method: as §3
SH-SY5Y [28] = assay: Cytotoxicity against human SH-SY5Y cells assessed as survival rate at 2.5 uM incubated for 24 hrs by MTT assay; assay type: functional; summary of the method: as §3
PC-12 [29] = assay: Cytotoxicity against rat PC-12 cells assessed as survival rate at 2.5 uM incubated for 24 hrs by MTT assay; assay type: functional; summary of the method: as §3

Cholinesterase (Homo sapiens, UniProt P06276), sequence (P06276 whole entry): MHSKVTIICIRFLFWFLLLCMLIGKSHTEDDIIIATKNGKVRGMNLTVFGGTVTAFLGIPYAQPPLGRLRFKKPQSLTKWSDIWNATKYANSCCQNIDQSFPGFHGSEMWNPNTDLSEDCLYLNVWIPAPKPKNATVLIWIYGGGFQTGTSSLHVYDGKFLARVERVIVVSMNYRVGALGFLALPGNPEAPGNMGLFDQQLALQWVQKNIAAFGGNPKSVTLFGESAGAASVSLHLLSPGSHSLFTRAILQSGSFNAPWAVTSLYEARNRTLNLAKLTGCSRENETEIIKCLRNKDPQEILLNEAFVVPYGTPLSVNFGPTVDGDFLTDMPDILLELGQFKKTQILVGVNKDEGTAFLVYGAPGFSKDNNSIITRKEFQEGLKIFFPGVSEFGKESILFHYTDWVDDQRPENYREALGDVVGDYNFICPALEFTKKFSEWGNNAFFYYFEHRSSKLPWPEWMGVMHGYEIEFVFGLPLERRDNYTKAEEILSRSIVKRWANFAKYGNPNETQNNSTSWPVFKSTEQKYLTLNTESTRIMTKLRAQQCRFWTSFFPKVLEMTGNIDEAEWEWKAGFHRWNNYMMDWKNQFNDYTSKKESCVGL
Cholinesterase (Equus caballus, UniProt P81908), sequence (P81908 whole entry): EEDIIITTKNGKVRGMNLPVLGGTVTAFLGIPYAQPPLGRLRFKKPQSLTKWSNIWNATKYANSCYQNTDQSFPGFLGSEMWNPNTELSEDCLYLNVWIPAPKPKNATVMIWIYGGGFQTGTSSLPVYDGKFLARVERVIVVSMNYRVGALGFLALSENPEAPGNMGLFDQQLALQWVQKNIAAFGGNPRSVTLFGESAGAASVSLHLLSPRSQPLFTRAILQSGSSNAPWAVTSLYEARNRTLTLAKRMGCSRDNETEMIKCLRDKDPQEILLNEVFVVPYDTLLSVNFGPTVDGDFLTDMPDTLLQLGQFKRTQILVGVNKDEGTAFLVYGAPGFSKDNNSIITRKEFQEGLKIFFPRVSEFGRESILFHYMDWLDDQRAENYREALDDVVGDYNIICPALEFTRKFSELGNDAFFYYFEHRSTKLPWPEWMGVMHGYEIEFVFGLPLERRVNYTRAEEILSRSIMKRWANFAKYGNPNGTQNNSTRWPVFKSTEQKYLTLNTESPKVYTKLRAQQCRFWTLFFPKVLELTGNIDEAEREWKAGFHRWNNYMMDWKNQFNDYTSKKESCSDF

Structure (SMILES): Nc1nonc1-c1nc2ccccc2n1CC(=O)Nc1cccc([N+](=O)[O-])c1
- Activity (SH-SY5Y [1]): Active
- Activity [2]: Non-Toxic
- Activity (SH-SY5Y [3]): Dose-Dependent Effect
- IC50 (Cholinesterase [4]): 0.031 µM
- IC50 (Cholinesterase [5]): 0.025 µM
- Activity (SH-SY5Y [6]): 82.67%
- Activity (PC-12 [7]): 58.34%
- Activity (BV-2 [8]): 94.23%
- Activity (HepG2 [9]): 75.46%
- Activity (L02): 87.01%
- Activity [10]: Non-Toxic
- Activity [11]: Non-Toxic
- Activity [12]: Non-Toxic
- Activity [13]: Non-Toxic
- Papp at 18 h, 100 ug/ml [14]: 12.4 ×10⁻⁶ cm/s
- Activity (SH-SY5Y [15]): Active
- Activity (SH-SY5Y [16]): Active
- Activity (BV-2 [17]): Active
- Activity (Mus musculus [18]): Active
- Activity (Mus musculus [19]): Active
- Activity (Mus musculus [20]): Active
- Activity (Mus musculus [21]): 68.67%
- Activity [22]: Toxic
- half-life at 1 µM [23]: 47.5 min
- CLint scaled at 1 µM [24]: 36.6 mL/min/kg

Structure (SMILES): Cc1ccc2cc(NC(=O)Cn3c(-c4nonc4N)nc4ccccc43)ccc2n1
- IC50 (SH-SY5Y [25]): 35.1 µM
- IC50 (PC-12 [26]): 91.5 µM
- Activity (BV-2 [8]): 59.79%
- IC50 (HepG2 [27]): 17.3 µM
- Activity (L02): 61.49%

Structure (SMILES): Nc1nonc1-c1nc2ccccc2n1CC(=O)Nc1cccc2ccccc12
- IC50 (Cholinesterase [4]): 0.044 µM
- IC50 (Cholinesterase [5]): 0.022 µM
- Activity (SH-SY5Y [28]): 40.84%
- Activity (PC-12 [29]): 44.44%
- Activity (BV-2 [8]): 82.9%
- IC50 (HepG2 [27]): 5.05 µM
- Activity (L02): 73.52%
